The subject of assay [1] is HL-60. Put plainly: Induction of apoptosis in human HL60 cells assessed as caspase 3 activity measured as cleavage of DEVD at 5 uM after 48 hrs by FACS analysis relative to control. It is filed as functional. An outline of the steps:
(§1)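 Caspase 3 activity was read in HL60 cells after 24 or 48 h treatment at 5–50 µM, with doxorubicin 1 µM as positive control. Activity is expressed relative to untreated HL60, set at 100.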

Assay [2] has as its system HL-60. Put plainly: Induction of apoptosis in human HL60 cells assessed as caspase 3 activity measured as cleavage of DEVD at 50 uM after 24 hrs by FACS analysis relative to control. The format is functional. The gist of the method:
as §1
(In general: Flow cytometry measures light scatter and fluorescence of single cells or particles in a stream.)

For assay [3], the system named is KB. Put plainly: Antiproliferative activity against human KB cells after 72 hrs. The format is functional, cell-based. An outline of the steps:
(§2)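 Cells exposed to compound for 72 h. IC50 values come from KB and HL60 cells. Single-point screening was run at 10^-5 M.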

Another assay has as its system MCF7. The assay is described as follows: Antiproliferative activity against human MCF7 cells at 10 uM after 72 hrs. It is filed as functional, cell-based. The gist of the method: as §2
The test system of assay [4] is HL-60. Put plainly: Cell cycle arrest in human HL60 cells assessed as accumulation at subG1 phase at 50 uM after 24 hrs by propidium iodide-based flow cytometry (reference value: 1.2 %). The format is functional. The gist of the method:
(§3)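 HL60 cells were treated for 24 h at 5, 20 or 50 µM, with doxorubicin 50 nM as control. DNA was stained with propidium iodide and analysed by flow cytometry. Results are the percentage of cells in subG1, G0/G1, S and G2/M.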

The subject of assay [5] is HL-60. The assay is described as follows: Induction of apoptosis in human HL60 cells assessed as caspase 3 activity measured as cleavage of DEVD at 20 uM after 48 hrs by FACS analysis relative to control. The format is functional. An outline of the steps: as §1
Assay [6] concerns HL-60. The assay is described as follows: Cell cycle arrest in human HL60 cells assessed as accumulation at G0/G1 phase at 5 uM after 24 hrs by propidium iodide-based flow cytometry (reference value: 47.6 %). It is filed as functional. The gist of the method: as §3
Assay [7] addresses RuvB-like 1 (Homo sapiens) (UniProt Q9Y265). The assay is described as follows: Inhibition of human recombinant his-tagged pontin expressed in Escherichia coli BL21 assessed as reduction in inorganic phosphate release at 100 uM after 10 mins by malachite green-based colorimetric assay. An outline of the steps: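 Pontin ATPase activity was measured as inorganic phosphate release by malachite green assay, with compounds tested at 100 µM.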

For a further assay, the system named is HCT-116. The assay is described as follows: Antiproliferative activity against human HCT116 cells at 10 uM after 72 hrs. It is filed as functional, cell-based. The gist of the method: as §2
For assay [8], the system named is HL-60. Put plainly: Induction of apoptosis in human HL60 cells assessed as caspase 3 activity measured as cleavage of DEVD after 24 to 48 hrs by FACS analysis relative to control. The format is functional, cell-based. The gist of the method: as §1
Assay [9] relates to HL-60. Put plainly: Antiproliferative activity against human HL60 cells after 72 hrs. The format is functional, cell-based. The conditions noted are these: HL-60, 72 h. The gist of the method: as §2
In assay [10] the test system is HL-60. Put plainly: Induction of apoptosis in human HL60 cells assessed as caspase 3 activity measured as cleavage of DEVD at 50 uM after 48 hrs by FACS analysis relative to control. The format is functional. An outline of the steps:
as §1

In assay [11] the test system is HL-60. The assay is described as follows: Induction of necrosis in human HL60 cells assessed as decrease in total LDH after 48 hrs. It is filed as functional, cell-based. An outline of the steps: (§4)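 Necrosis marker: LDH released into the culture medium and total LDH were measured in HL60 cells after 24 or 48 h treatment at 5–50 µM, with doxorubicin 1 µM as control.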

Assay [12] has as its system HL-60. Put plainly: Antiproliferative activity against human HL60 cells at 10 uM after 72 hrs. It is filed as functional, cell-based. The gist of the method:
as §2

Assay [13] deals with HL-60. The assay is described as follows: Induction of apoptosis in human HL60 cells assessed as caspase 3 activity measured as cleavage of DEVD at 5 uM after 24 hrs by FACS analysis relative to control. The format is functional. An outline of the steps: as §1
The test system of assay [14] is HL-60. The assay is described as follows: Induction of apoptosis in human HL60 cells assessed as caspase 3 activity measured as cleavage of DEVD at 20 uM after 24 hrs by FACS analysis relative to control. It is filed as functional. An outline of the steps:
as §1

Assay [15] relates to HL-60. The assay is described as follows: Cell cycle arrest in human HL60 cells assessed as accumulation at G2/M phase at 5 uM after 24 hrs by propidium iodide-based flow cytometry (reference value: 2.5 %). The format is functional. The gist of the method:
as §3

For assay [16], the system named is HL-60. The assay is described as follows: Induction of apoptosis in human HL60 cells assessed as caspase 3 activity measured as cleavage of DEVD at 10 uM after 48 hrs by FACS analysis relative to control. The format is functional. An outline of the steps: as §1
Assay [17] concerns HL-60. The assay is described as follows: Cell cycle arrest in human HL60 cells assessed as accumulation at G2/M phase at 50 uM after 24 hrs by propidium iodide-based flow cytometry (reference value: 2.5 %). It is filed as functional. The gist of the method:
as §3

The test system of assay [18] is HL-60. Put plainly: Cell cycle arrest in human HL60 cells assessed as accumulation at G0/G1 phase at 20 uM after 24 hrs by propidium iodide-based flow cytometry (reference value: 47.6 %). The format is functional. The gist of the method:
as §3

In assay [19] the test system is HL-60. Put plainly: Cell cycle arrest in human HL60 cells assessed as accumulation at G2/M phase at 20 uM after 24 hrs by propidium iodide-based flow cytometry (reference value: 2.5 %). The format is functional. The gist of the method: as §3
Assay [20] concerns HL-60. Put plainly: Cell cycle arrest in human HL60 cells assessed as accumulation at subG1 phase after 24 hrs by propidium iodide-based flow cytometry. It is filed as functional. An outline of the steps: as §3
Assay [21] relates to HL-60. The assay is described as follows: Induction of necrosis in human HL60 cells assessed as LDH release at >20 uM after 24 hrs. The format is functional, cell-based. An outline of the steps:
as §4
(In general: Release of lactate dehydrogenase indicates damage to the cell membrane.)

Assay [22] concerns KB. The assay is described as follows: Antiproliferative activity against human KB cells at 10 uM after 72 hrs. The format is functional, cell-based. An outline of the steps:
as §2

The subject of assay [23] is HL-60. The assay is described as follows: Induction of apoptosis in human HL60 cells at 20 uM after 48 hrs by FACS analysis. It is filed as functional, cell-based. The gist of the method:
(§5)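 HL60 cells were labelled with annexin and 7-AAD after 24 or 48 h exposure at 5, 20 or 50 µM, with doxorubicin 100 nM as reference. FACS sorted cells into intact, early apoptotic, late apoptotic and necrotic fractions, given as percentages.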

The test system of assay [24] is HL-60. Put plainly: Induction of apoptosis in human HL60 cells after 24 to 48 hrs by FACS analysis. It is filed as functional, cell-based. The gist of the method: as §5
Assay [25] concerns HL-60. The assay is described as follows: Cell cycle arrest in human HL60 cells assessed as accumulation at subG1 phase at 20 uM after 24 hrs by propidium iodide-based flow cytometry (reference value: 1.2 %). The format is functional. An outline of the steps: as §3
In assay [26] the test system is HL-60. The assay is described as follows: Induction of apoptosis in human HL60 cells at 20 uM after 24 hrs by FACS analysis. The format is functional, cell-based. An outline of the steps: as §5
The subject of assay [27] is HL-60. Put plainly: Cell cycle arrest in human HL60 cells assessed as accumulation at subG1 phase at 5 uM after 24 hrs by propidium iodide-based flow cytometry (reference value: 1.2 %). It is filed as functional. The gist of the method:
as §3

In assay [28] the test system is HL-60. The assay is described as follows: Cell cycle arrest in human HL60 cells assessed as accumulation at S phase at 50 uM after 24 hrs by propidium iodide-based flow cytometry (reference value: 48.7 %). It is filed as functional. An outline of the steps:
as §3

Assay [29] relates to HL-60. The assay is described as follows: Cell cycle arrest in human HL60 cells assessed as accumulation at S phase at 5 uM after 24 hrs by propidium iodide-based flow cytometry (reference value: 48.7 %). It is filed as functional. An outline of the steps:
as §3

The subject of assay [30] is HL-60. Put plainly: Cell cycle arrest in human HL60 cells assessed as accumulation at G0/G1 phase at 50 uM after 24 hrs by propidium iodide-based flow cytometry (reference value: 47.6 %). It is filed as functional. An outline of the steps: as §3
A short description of assay [31]: Antiproliferative activity against human EPC cells after 72 hrs. The format is cell-based.
The subject of assay [32] is HL-60. The assay is described as follows: Induction of apoptosis in human HL60 cells at 50 uM after 24 hrs by FACS analysis relative to control. The format is functional. An outline of the steps:
as §5

The subject of assay [33] is HL-60. The assay is described as follows: Cell cycle arrest in human HL60 cells assessed as accumulation at S phase at 20 uM after 24 hrs by propidium iodide-based flow cytometry (reference value: 48.7 %). It is filed as functional. The gist of the method:
as §3

Assay [34] deals with HL-60. The assay is described as follows: Induction of apoptosis in human HL60 cells assessed as caspase 3 activity measured as cleavage of DEVD at 10 uM after 24 hrs by FACS analysis relative to control. The format is functional. An outline of the steps:
as §1

The subject of assay [35] is HL-60. Put plainly: Induction of necrosis in human HL60 cells assessed as decrease in total LDH at 1 uM after 48 hrs. It is filed as functional, cell-based. The gist of the method: as §4

Activity calls are given as the source filed them. The rule behind the calls is not given here.

RuvB-like 1 (Homo sapiens), sequence (Q9Y265 whole entry): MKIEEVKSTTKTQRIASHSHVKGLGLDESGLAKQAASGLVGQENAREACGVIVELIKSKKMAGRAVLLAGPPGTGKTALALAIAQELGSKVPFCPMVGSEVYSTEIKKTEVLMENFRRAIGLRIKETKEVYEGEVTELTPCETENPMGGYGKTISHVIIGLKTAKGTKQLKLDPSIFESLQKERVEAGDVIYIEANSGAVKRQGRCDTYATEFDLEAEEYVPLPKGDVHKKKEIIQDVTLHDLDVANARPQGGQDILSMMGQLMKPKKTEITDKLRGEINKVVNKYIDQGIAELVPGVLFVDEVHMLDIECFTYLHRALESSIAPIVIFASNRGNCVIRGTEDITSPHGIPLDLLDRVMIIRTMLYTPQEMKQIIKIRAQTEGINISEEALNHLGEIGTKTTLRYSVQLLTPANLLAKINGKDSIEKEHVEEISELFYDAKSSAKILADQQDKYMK

One may read the IC50 as the concentration needed to halve the response being measured. On to `N[C@@H](Cc1c[nH]c2ccccc12)C(=O)Nc1ccc(-c2c(O)c(-c3ccccc3)c[nH]c2=O)cc1`, for which the Activity is 119% in the assay with HL-60 [1]; 306% in the assay on HL-60 [2]; 69.5% in the assay on HL-60 [4]; 247% in the assay with HL-60 [5]; 48.3% in the assay with HL-60 [6]; “Dose-dependent effect” in the assay on HL-60 [8]. The Activity in the assay with HL-60 [10] is 169%; with HL-60 [11], “Dose-dependent effect”; with HL-60 [13] it was 116%; with HL-60 [14] it was 134%; in the assay with HL-60 [15], 4.3%; in the assay with HL-60 [16], 131%. Further, the Activity in the assay on HL-60 [17] is 1.3%; in the assay with HL-60 [18], 46.8%; in the assay with HL-60 [19] it was 8%; in the assay with HL-60 [20], “Dose-dependent effect”; with HL-60 [24], “Dose-dependent effect”; with HL-60 [25], 10.9%. For the same compound, the Activity is listed as 2.7% in the assay with HL-60 [27]; 14.6% with HL-60 [28]; 44.7% with HL-60 [29]; 14.7% in the assay on HL-60 [30]; 95% in the assay on HL-60 [32]; 34.4% in the assay with HL-60 [33]. In the assay with HL-60 [34], the Activity came out at 111%. The IC50 in the assay with KB [3] came out at 9 µM; in the assay on HL-60 [9] it was 15 µM; in assay [31], 25 µM. The outcome with MCF7, with HCT-116, with HL-60 [12], in the assay on HL-60 [21], in the assay with KB [22] and in the assay with HL-60 [23] was Active. Moreover, the result in the assay with HL-60 [26] was Active. Besides, the inhibition result in assay [7] is “Active”.

For `COc1cccc2c1C(=O)c1c(O)c3c(c(O)c1C2=O)C[C@@](O)(C(=O)CO)C[C@@H]3O[C@H]1C[C@H](N)[C@H](O)[C@H](C)O1`, the outcome in the assay on HL-60 [35] was Active.

Consider `O=C(O)[C@@H](Cc1c[nH]c2ccccc12)NCc1ccc(-c2c(O)c3ccccc3[nH]c2=O)cc1`, for which the outcome in the assay with MCF7, with HCT-116, with HL-60 [12] and in the assay on KB [22] was inactive. The inhibition entry in [7] is “inactive”.

Turning to `O=C(O)[C@H](Cc1c[nH]c2ccccc12)NCc1ccc(-c2c(O)c3ccccc3[nH]c2=O)cc1`, the outcome in the assay on MCF7, in the assay with HCT-116, in the assay with HL-60 [12] and in the assay with KB [22] was inactive. For the same compound, the inhibition entry in assay [7] is “inactive”.

Turning to `N[C@@H](Cc1c[nH]c2ccccc12)C(=O)Nc1ccc(-c2c(O)c3ccccc3[nH]c2=O)cc1`, the result with MCF7, in the assay with HCT-116, with HL-60 [12] and in the assay with KB [22] was inactive.

Values taken from ChEMBL document CHEMBL3259767, “Design, synthesis and biological evaluation of Pontin ATPase inhibitors through a molecular docking approach” (Bioorg Med Chem Lett, 2014).
